Measured values reported in ChEMBL document CHEMBL1152452, “Modifications incorporated in CpG motifs of oligodeoxynucleotides lead to antagonist activity of toll-like receptors 7 and 9” (2009).
Calls of active or inactive are those of the source. No cut-off for these calls is given here.

Tests used:
[1] = molecular target: T1, Toll-like receptor 9 (Mus musculus) (UniProt Q9EQU3); assay: Activation of mouse TLR9 expressed in HEK293 cells assessed as NF-kappaB level at 1 ug/mL after 18 hrs by reporter gene assay; type: cell-based
T1 sequence (whole entry): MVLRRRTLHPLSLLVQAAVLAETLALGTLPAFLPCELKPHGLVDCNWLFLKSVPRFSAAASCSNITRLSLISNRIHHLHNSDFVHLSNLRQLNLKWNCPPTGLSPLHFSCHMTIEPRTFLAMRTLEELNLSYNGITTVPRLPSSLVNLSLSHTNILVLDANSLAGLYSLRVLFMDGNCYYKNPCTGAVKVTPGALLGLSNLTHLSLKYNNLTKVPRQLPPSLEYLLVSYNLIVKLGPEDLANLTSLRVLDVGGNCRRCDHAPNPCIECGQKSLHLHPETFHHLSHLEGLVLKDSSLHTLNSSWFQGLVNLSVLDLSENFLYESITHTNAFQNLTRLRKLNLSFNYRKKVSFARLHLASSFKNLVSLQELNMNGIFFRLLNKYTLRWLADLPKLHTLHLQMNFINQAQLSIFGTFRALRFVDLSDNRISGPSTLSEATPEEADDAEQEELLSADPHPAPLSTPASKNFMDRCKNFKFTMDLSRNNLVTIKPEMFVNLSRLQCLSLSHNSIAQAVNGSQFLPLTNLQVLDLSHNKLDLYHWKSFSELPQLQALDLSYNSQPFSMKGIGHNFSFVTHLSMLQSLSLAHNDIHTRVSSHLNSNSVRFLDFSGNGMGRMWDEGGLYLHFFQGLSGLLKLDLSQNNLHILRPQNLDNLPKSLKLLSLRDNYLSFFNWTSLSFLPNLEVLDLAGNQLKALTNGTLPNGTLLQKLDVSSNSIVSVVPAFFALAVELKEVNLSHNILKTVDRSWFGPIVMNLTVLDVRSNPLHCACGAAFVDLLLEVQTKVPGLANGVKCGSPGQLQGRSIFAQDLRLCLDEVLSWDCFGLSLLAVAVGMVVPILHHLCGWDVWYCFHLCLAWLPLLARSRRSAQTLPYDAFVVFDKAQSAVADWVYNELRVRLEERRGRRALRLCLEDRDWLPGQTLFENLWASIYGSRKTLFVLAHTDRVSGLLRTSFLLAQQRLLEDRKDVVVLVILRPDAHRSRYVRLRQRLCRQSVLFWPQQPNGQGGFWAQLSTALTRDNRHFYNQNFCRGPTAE
In short: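 HEK293 cells stably expressing mouse TLR9 were transiently transfected with a SEAP reporter for 6 h, then stimulated with ODN at 0.1, 0.3 or 1 μg/mL for 18 h. Reporter expression is given as fold change in NF-κB activity over medium. Representative of two independent experiments.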

[2] = system: J774; assay: Inhibition of 5'-CTATCTGACGTTCTCTGT-3'-activated NF-kappaB activity in mouse J774 cells at 2.5 ug/ml after 1 hr by EMSA; type: cell-based
In short: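 J774 murine macrophages were grown in DMEM with 10% FBS and antibiotics, plated at 5 × 10^6 cells/well, and co-incubated for 1 h with the agonist ODN (0.5 µg/mL) and test ODN (2.5 µg/mL). Nuclear extracts were prepared and NF-κB binding was analysed by EMSA on native polyacrylamide gels with autoradiography.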

[3] = system: Splenocyte; assay: Immunostimulatory activity in C57BL/6 mouse splenocytes assessed as induction of IL12 secretion at 2 to 10 ug/ml after 24 hrs by sandwich ELISA; type: functional, cell-based
In short: (§1)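 C57BL/6 splenocytes (mice 5–8 weeks) at 5 × 10^6 cells/mL in RPMI complete medium. ODNs dissolved in PBS were added and the cells incubated at 37 °C for 24 h. Supernatant IL-12 or IL-6 was measured by sandwich ELISA. Runs were done two or three times, in duplicate per concentration.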

[4] = system: Splenocyte; assay: Immunostimulatory activity in C57BL/6 mouse splenocytes assessed as induction of IL6 secretion at 2 to 10 ug/ml after 24 hrs by sandwich ELISA; type: functional, cell-based; in short: as §1
[5] = system: Splenocyte; assay: Inhibition of 5'-CTATCTGACGTTCTCTGT-3'-induced IL12 secretion in C57BL/6 mouse splenocytes after 24 hrs by sandwich ELISA; type: functional, cell-based
In short: (§2)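 Splenocytes from 5–8-week C57BL/6 mice, 5 × 10^6 cells/mL in RPMI complete medium, were co-incubated with the TLR9 agonist ODN (1 µg/mL) plus test ODN at 1 or 4 µg/mL, or over a concentration series, at 37 °C for 24 h. Supernatant IL-12 or IL-6 was measured by sandwich ELISA. Runs were done in duplicate, with three independent experiments.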

[6] = system: Splenocyte; assay: Inhibition of 5'-CTATCTGACGTTCTCTGT-3'-induced IL6 secretion in C57BL/6 mouse splenocytes after 24 hrs by sandwich ELISA; type: functional, cell-based; in short: as §2
[7] = system: Mus musculus; assay: Immunostimulatory activity in C57BL/6 mouse assessed as induction of TNFalpha level in serum at 2 mg/kg, sc after 2 hrs by Luminex multiplex assay; type: functional, organism-based; set-up: dose 2 mg/kg
In short: (§3)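 Female C57BL/6 mice, 5–6 weeks old, n = 3, received a single 2 mg/kg subcutaneous ODN injection in the right flank. Blood was taken by retro-orbital bleeding 2 h later. Naive mice served as baseline. Representative of three experiments.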

[8] = system: Mus musculus; assay: Immunostimulatory activity in C57BL/6 mouse assessed as induction of IL10 level in serum at 2 mg/kg, sc after 2 hrs by Luminex multiplex assay; type: functional, organism-based; set-up: dose 2 mg/kg; in short: as §3
[9] = system: Mus musculus; assay: Immunostimulatory activity in C57BL/6 mouse assessed as induction of IL12 level in serum at 2 mg/kg, sc after 2 hrs by sandwich ELISA; type: functional, organism-based; set-up: dose 2 mg/kg; in short: as §3
[10] = system: Mus musculus; assay: Immunostimulatory activity in C57BL/6 mouse assessed as inhibition of 5'-CTATCTGACGTTCTCTGT-3'-induced MIP-1alpha production in serum at 2 mg/kg, sc administered 24 hrs prior to 5'-CTATCTGACGTTCTCTGT-3' challenge measured after 2 hrs by Luminex multiplex assay; type: functional, organism-based; set-up: dose 2 mg/kg
In short: (§4)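 C57BL/6 mice received 2 mg/kg ODN sc in one flank. After 24 h, the TLR9 agonist ODN was given at 0.5 mg/kg sc in the opposite flank. Blood was drawn 2 h later and serum cytokines/chemokines were quantified by Luminex multiplex assay. Percent inhibition was taken against the agonist alone. Representative of three experiments.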

[11] = system: Mus musculus; assay: Immunostimulatory activity in C57BL/6 mouse assessed as inhibition of 5'-CTATCTGACGTTCTCTGT-3'-induced MCP1 production in serum at 2 mg/kg, sc administered 24 hrs prior to 5'-CTATCTGACGTTCTCTGT-3' challenge measured after 2 hrs by Luminex multiplex assay; type: functional, organism-based; set-up: dose 2 mg/kg; in short: as §4
[12] = system: Mus musculus; assay: Immunostimulatory activity in sc dosed C57BL/6 mouse assessed as inhibition of 5'-CTATCTGACGTTCTCTGT-3'-induced IL12 production in serum administered 24 hrs prior to 5'-CTATCTGACGTTCTCTGT-3' challenge measured after 2 hrs by sandwich ELISA; type: functional, organism-based
In short: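 Test ODN was given sc in the right flank of C57BL/6 mice at 2, 5 or 10 mg/kg. After 24 h (or 24, 48 or 72 h in the duration study), the agonist ODN was given sc in the left flank at 0.25, 0.5 or 1 mg/kg (0.5 mg/kg by default). Serum was taken 2 h later by retro-orbital bleed, and IL-12 was measured by sandwich ELISA.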

For `COC1[C@H](n2cc(C)c(N)nc2=O)O[C@H](COP(=O)(S)O[C@H]2C[C@H](n3cnc4c(N)ncnc43)O[C@@H]2COP(=O)(S)O[C@H]2C[C@H](n3cnc4c(=O)[nH]c(N)nc43)O[C@@H]2COP(=O)(S)O[C@H]2C[C@H](n3cc(C)c(=O)[nH]c3=O)O[C@@H]2COP(=O)(S)O[C@H]2C[C@H](n3ccc(N)nc3=O)O[C@@H]2COP(=O)(S)O[C@H]2C[C@H](n3cc(C)c(=O)[nH]c3=O)O[C@@H]2COP(=O)(S)O[C@H]2C[C@H](n3cnc4c(N)ncnc43)O[C@@H]2COP(=O)(S)O[C@H]2C[C@H](n3cc(C)c(=O)[nH]c3=O)O[C@@H]2COP(=O)(S)O[C@H]2C[C@H](n3ccc(N)nc3=O)O[C@@H]2CO)[C@H]1OP(=O)(S)OC[C@H]1O[C@@H](n2cnc3c(=O)[nH]c(N)nc32)C[C@@H]1OP(=O)(S)OC[C@H]1O[C@@H](n2cc(C)c(=O)[nH]c2=O)C[C@@H]1OP(=O)(S)OC[C@H]1O[C@@H](n2cc(C)c(=O)[nH]c2=O)C[C@@H]1OP(=O)(S)OC[C@H]1O[C@@H](n2ccc(N)nc2=O)C[C@@H]1OP(=O)(S)OC[C@H]1O[C@@H](n2cc(C)c(=O)[nH]c2=O)C[C@@H]1OP(=O)(S)OC[C@H]1O[C@@H](n2ccc(N)nc2=O)C[C@@H]1OP(=O)(S)OC[C@H]1O[C@@H](n2cc(C)c(=O)[nH]c2=O)C[C@@H]1OP(=O)(S)OC[C@H]1O[C@@H](n2cnc3c(=O)[nH]c(N)nc32)C[C@@H]1OP(=O)(S)OC[C@H]1O[C@@H](n2cc(C)c(=O)[nH]c2=O)C[C@@H]1O` (stereo partly drawn), the Activity [1] was “inactive”, the Activity [2] was “Active” and the Activity [3] was “Active”. For the same molecule, the Activity [4] was “Active”, the Activity [5] was “Dose-dependent effect” and the Activity [6] was “Dose-dependent effect”. The Activity [7] was “inactive”, the Activity [8] was “inactive” and the Activity [9] was “inactive”. The Activity [10] was “Active” and the Activity [11] was “Active”.
With `COC1[C@H](n2cnc3c(=O)[nH]c(N)nc32)O[C@H](COP(=O)(S)O[C@H]2C[C@H](n3cc(C)c(N)nc3=O)O[C@@H]2COP(=O)(S)O[C@H]2C[C@H](n3cnc4c(N)ncnc43)O[C@@H]2COP(=O)(S)O[C@H]2C[C@H](n3cnc4c(=O)[nH]c(N)nc43)O[C@@H]2COP(=O)(S)O[C@H]2C[C@H](n3cc(C)c(=O)[nH]c3=O)O[C@@H]2COP(=O)(S)O[C@H]2C[C@H](n3ccc(N)nc3=O)O[C@@H]2COP(=O)(S)O[C@H]2C[C@H](n3cc(C)c(=O)[nH]c3=O)O[C@@H]2COP(=O)(S)O[C@H]2C[C@H](n3cnc4c(N)ncnc43)O[C@@H]2COP(=O)(S)O[C@H]2C[C@H](n3cc(C)c(=O)[nH]c3=O)O[C@@H]2COP(=O)(S)O[C@H]2C[C@H](n3ccc(N)nc3=O)O[C@@H]2CO)[C@H]1OP(=O)(S)OC[C@H]1O[C@@H](n2cc(C)c(=O)[nH]c2=O)C[C@@H]1OP(=O)(S)OC[C@H]1O[C@@H](n2cc(C)c(=O)[nH]c2=O)C[C@@H]1OP(=O)(S)OC[C@H]1O[C@@H](n2ccc(N)nc2=O)C[C@@H]1OP(=O)(S)OC[C@H]1O[C@@H](n2cc(C)c(=O)[nH]c2=O)C[C@@H]1OP(=O)(S)OC[C@H]1O[C@@H](n2ccc(N)nc2=O)C[C@@H]1OP(=O)(S)OC[C@H]1O[C@@H](n2cc(C)c(=O)[nH]c2=O)C[C@@H]1OP(=O)(S)OC[C@H]1O[C@@H](n2cnc3c(=O)[nH]c(N)nc32)C[C@@H]1OP(=O)(S)OC[C@H]1O[C@@H](n2cc(C)c(=O)[nH]c2=O)C[C@@H]1O` (stereo partly drawn) the Activity [1] was “inactive”, the Activity [2] was “Active” and the Activity [3] was “Active”. For the same molecule, the Activity [4] was “Active”, the Activity [5] was “Dose-dependent effect” and the Activity [6] was “Dose-dependent effect”. For the same molecule, the Activity [7] was “inactive”, the Activity [8] was “inactive” and the Activity [9] was “inactive”. For the same molecule, the Activity [10] was “Active”, the Activity [11] was “Active” and the Activity [12] was “Dose-dependent effect”.
